Laboratory results as given in ChEMBL document CHEMBL1149431 (Bioorg Med Chem Lett, 2006).
The source made the active and inactive calls. The rule behind the calls is not given here.

Columns and labels:
[1] = Metabolic stability by incubation with human hepatocytes; format: ADME, cell-based, Liver, Hepatocyte
Summary of the method: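 Compounds at 23 µM incubated separately with pooled (n = 2) cryopreserved human hepatocytes (2 million cells/mL) in phenol-red-free Waymouth's medium with FBS 4.5%, insulin, glutamine 3.6 mM, pyruvate 4.5 mM, dexamethasone 0.9 µM; 1% methanol. Samples at 0, 180, 360 min quenched in acetonitrile, protein spun off. Half-life from parent disappearance.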

Rattus norvegicus [2] = test: Effect on latency in tail flick in rat after 1 and 2 hrs of administration of 50 mg/kg, ip; format: functional, organism-based; design: dose 50 mg/kg; details: tested as the 2H-labelled form
Summary of the method: (§1)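 Rat tail-flick model; single intraperitoneal dose of 50 mg/kg, with 5 mg/kg ip morphine and saline as controls. Tail-flick latency (s) read at 1, 2, 4 and 8 h after dosing. n = 9–10 per group; significance vs control by Dunnett's test (p<0.05, p<0.01).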

Rattus norvegicus [3] = test: Effect on latency in tail flick in rat after 1,2,4 and 8 hrs of administration of 50 mg/kg, ip; format: functional, organism-based; design: dose 50 mg/kg; summary of the method: as §1
[4] = biological target: Sodium-dependent noradrenaline transporter (Homo sapiens, UniProt P23975); test: Inhibition of reuptake of Norepinephrine
[5] = Metabolic stability by incubation with human liver microsomes; format: ADME, Microsome
Summary of the method: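 Human liver microsomes (4 mg protein/mL) incubated with compound at 23 µM, 37 ± 1 °C, in 50 mM potassium phosphate pH 7.4 with 3 mM MgCl2 and 1 mM EDTA. Sampled at 0, 90 and 180 min; half-life calculated from loss of parent compound.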

Sequence of Sodium-dependent noradrenaline transporter (P23975 whole entry): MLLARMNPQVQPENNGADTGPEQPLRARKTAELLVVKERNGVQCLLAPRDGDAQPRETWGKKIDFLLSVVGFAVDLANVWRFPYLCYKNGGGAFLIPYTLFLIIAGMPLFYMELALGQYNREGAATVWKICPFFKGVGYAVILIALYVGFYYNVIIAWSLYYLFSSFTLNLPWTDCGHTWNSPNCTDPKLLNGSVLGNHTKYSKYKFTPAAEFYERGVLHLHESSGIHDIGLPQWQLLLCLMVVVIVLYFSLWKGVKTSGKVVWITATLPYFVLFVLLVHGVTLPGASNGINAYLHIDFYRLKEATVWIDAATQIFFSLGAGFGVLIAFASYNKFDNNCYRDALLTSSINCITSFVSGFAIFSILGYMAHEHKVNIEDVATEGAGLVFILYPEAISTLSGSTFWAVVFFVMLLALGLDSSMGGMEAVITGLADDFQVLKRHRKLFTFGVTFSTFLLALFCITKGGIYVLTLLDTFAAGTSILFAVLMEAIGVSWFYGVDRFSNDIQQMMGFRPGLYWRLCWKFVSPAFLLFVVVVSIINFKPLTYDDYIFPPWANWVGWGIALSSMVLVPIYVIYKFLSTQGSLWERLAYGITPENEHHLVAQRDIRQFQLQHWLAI

SMILES | half-life [1] | Activity (Rattus norvegicus [2]) | Activity (Rattus norvegicus [3]) | Activity (Rattus norvegicus [3]; tested as the 2H-labelled form) | IC50 [4] | half-life [5]
COc1cccc([C@@]2(O)CCCC[C@@H]2CN(C)C)c1 [TRAMADOL] | 16.1 h | Active | Active | Active | 0.79 µM | 12.3 h
[2H]C([2H])([2H])N(C[C@H]1CCCC[C@]1(O)c1cccc(OC)c1)C([2H])([2H])[2H] | 14.2 h |  |  |  | 3.2 µM | 9.12 h
[2H]C([2H])([2H])N(C[C@H]1CCCC[C@]1(O)c1cccc(O)c1)C([2H])([2H])[2H] | 27.5 h |  |  |  | 6.7 µM | 12.4 h
CN(C)C[C@H]1CCCC[C@]1(O)c1cccc(O)c1 [O-DESMETHYL TRAMADOL] | 26 h |  |  |  | > 10 µM | 47 h
[2H]C([2H])([2H])Oc1cccc([C@@]2(O)CCCC[C@@H]2CN(C)C)c1 | 22.2 h |  |  |  | 3.6 µM | 12.4 h
[2H]C([2H])([2H])Oc1cccc([C@@]2(O)CCCC[C@@H]2CN(C([2H])([2H])[2H])C([2H])([2H])[2H])c1 | 60.2 h |  |  |  | 2 µM | 120 h
